Data: ChEMBL document CHEMBL3124823, “1,2,3-Triazole-containing derivatives of rupestonic acid: click-chemical synthesis and antiviral activities against influenza viruses” (Eur J Med Chem, 2014)
Values after ≈ are worked out from the molar mass of the structure shown.

System: Influenza A virus
Assay: Antiviral activity against oseltamivir-resistant Influenza A virus (A/Tianjinjinnan/15/2009/H1N1) infected in MDCK cells assessed as inhibition of virus-induced cytopathicity after 40 hrs
Type: functional, organism-based
Settings: A/Tianjin-Jinnan/15/2009(H1N1)
Method in brief: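 CPE reduction in MDCK cells: cells grown 24 h at 37 °C, 5% CO2, then infected and held 2 h at 37 °C before the inoculum was removed. Threefold serial drug dilutions (8 levels from 20 mg/mL DMSO stocks) were added and incubated 40 h at 37 °C. CPE inhibition was scored against cell and virus controls to give IC50. Ribavirin and oseltamivir were the controls.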

Question: With C=C(C(=O)NCc1cn(Cc2ccc(F)cc2)nn1)[C@@H]1CC[C@H](C)[C@@H]2CC(=O)C(C)=C2C1 as the compound, how does the IC50 read?
Answer: The IC50 was over 66.7 µg/mL.

Question: Which IC50 does the source give for C=C(C(=O)OCc1cn(Cc2cccc(Cl)c2)nn1)[C@@H]1CC[C@H](C)[C@@H]2CC(=O)C(C)=C2C1 here?
Answer: Its IC50 is over 66.7 µg/mL.

Question: With C=C(C(=O)OCc1cn(Cc2ccc(Cl)cc2)nn1)[C@@H]1CC[C@H](C)[C@@H]2CC(=O)C(C)=C2C1 as the compound, how does the IC50 read?
Answer: Its IC50 is over 22.2 µg/mL.

Question: How did the IC50 turn out when C=C(C(=O)OCc1cn(Cc2ccccc2F)nn1)[C@@H]1CC[C@H](C)[C@@H]2CC(=O)C(C)=C2C1 was run?
Answer: The IC50 was over 22.2 µg/mL.

Question: Which IC50 does the source give for C=C(C(=O)OCc1cn(Cc2cccc(F)c2)nn1)[C@@H]1CC[C@H](C)[C@@H]2CC(=O)C(C)=C2C1 here?
Answer: The IC50 was over 22.2 µg/mL.

Question: Which IC50 does the source give for C=C(C(=O)OCc1cn(Cc2ccc(F)cc2)nn1)[C@@H]1CC[C@H](C)[C@@H]2CC(=O)C(C)=C2C1 here?
Answer: The IC50 was over 22.2 µg/mL.

Question: Which IC50 does the source give for C=C(C(=O)OCc1cn(Cc2ccc(Cl)c(Cl)c2)nn1)[C@@H]1CC[C@H](C)[C@@H]2CC(=O)C(C)=C2C1 here?
Answer: The IC50 was over 7.41 µg/mL.

Question: C=C(C(=O)OCc1cn(C2C=CCCC2)nn1)[C@@H]1CC[C@H](C)[C@@H]2CC(=O)C(C)=C2C1 (some centres not stated) was tested. Which IC50 did it give?
Answer: The IC50 was over 7.41 µg/mL.

Question: How did the IC50 turn out when C=C(C(=O)OCc1cn(C2CCCCC2)nn1)[C@@H]1CC[C@H](C)[C@@H]2CC(=O)C(C)=C2C1 was run?
Answer: Its IC50 is 59.2 µg/mL (≈ 144 µM).

Question: C=C(C(=O)NCc1cn(Cc2ccccc2C)nn1)[C@@H]1CC[C@H](C)[C@@H]2CC(=O)C(C)=C2C1 was tested. Which IC50 did it give?
Answer: The IC50 was over 22.2 µg/mL.

Question: C=C(C(=O)NCc1cn(Cc2cccc(C)c2)nn1)[C@@H]1CC[C@H](C)[C@@H]2CC(=O)C(C)=C2C1 was tested. Which IC50 did it give?
Answer: The IC50 was over 22.2 µg/mL.

Question: For C=C(C(=O)NCc1cn(Cc2ccc(C)cc2)nn1)[C@@H]1CC[C@H](C)[C@@H]2CC(=O)C(C)=C2C1, which IC50 is on record?
Answer: The IC50 was over 22.2 µg/mL.

Question: C=C(C(=O)NCc1cn(Cc2ccccc2)nn1)[C@@H]1CC[C@H](C)[C@@H]2CC(=O)C(C)=C2C1 was tested. Which IC50 did it give?
Answer: The IC50 was over 22.2 µg/mL.

Question: With C=C(C(=O)NCc1cn(Cc2cccc(OC)c2)nn1)[C@@H]1CC[C@H](C)[C@@H]2CC(=O)C(C)=C2C1 as the compound, how does the IC50 read?
Answer: Its IC50 is over 22.2 µg/mL.

Question: For C=C(C(=O)NCc1cn(Cc2ccc(OC)cc2)nn1)[C@@H]1CC[C@H](C)[C@@H]2CC(=O)C(C)=C2C1, which IC50 is on record?
Answer: The IC50 was over 22.2 µg/mL.

Question: How did the IC50 turn out when C=C(C(=O)NCc1cn(Cc2ccccc2Cl)nn1)[C@@H]1CC[C@H](C)[C@@H]2CC(=O)C(C)=C2C1 was run?
Answer: Its IC50 is over 7.41 µg/mL.

Question: C=C(C(=O)NCc1cn(Cc2cccc(Cl)c2)nn1)[C@@H]1CC[C@H](C)[C@@H]2CC(=O)C(C)=C2C1 was tested. Which IC50 did it give?
Answer: The IC50 was over 7.41 µg/mL.

Question: With C=C(C(=O)NCc1cn(Cc2ccc(Cl)cc2)nn1)[C@@H]1CC[C@H](C)[C@@H]2CC(=O)C(C)=C2C1 as the compound, how does the IC50 read?
Answer: The IC50 was over 2.47 µg/mL.

Question: Which IC50 does the source give for C=C(C(=O)NCc1cn(Cc2ccccc2F)nn1)[C@@H]1CC[C@H](C)[C@@H]2CC(=O)C(C)=C2C1 here?
Answer: Its IC50 is over 66.7 µg/mL.

Question: C=C(C(=O)NCc1cn(Cc2cccc(F)c2)nn1)[C@@H]1CC[C@H](C)[C@@H]2CC(=O)C(C)=C2C1 was tested. Which IC50 did it give?
Answer: Its IC50 is over 22.2 µg/mL.

Question: For C=C(C(=O)NCc1cn(Cc2ccc(Cl)c(Cl)c2)nn1)[C@@H]1CC[C@H](C)[C@@H]2CC(=O)C(C)=C2C1, which IC50 is on record?
Answer: The IC50 was 22.2 µg/mL (≈ 45.6 µM).

Question: How did the IC50 turn out when C=C(C(=O)NCc1cn(C2C=CCCC2)nn1)[C@@H]1CC[C@H](C)[C@@H]2CC(=O)C(C)=C2C1 (some centres not stated) was run?
Answer: Its IC50 is 19.7 µg/mL (≈ 48.3 µM).

Question: C=C(C(=O)NCc1cn(C2CCCCC2)nn1)[C@@H]1CC[C@H](C)[C@@H]2CC(=O)C(C)=C2C1 was tested. Which IC50 did it give?
Answer: Its IC50 is 22.2 µg/mL (≈ 54.1 µM).

Question: With C=C(C(=O)OCc1cn(Cc2ccccc2C)nn1)[C@@H]1CC[C@H](C)[C@@H]2CC(=O)C(C)=C2C1 as the compound, how does the IC50 read?
Answer: The IC50 was over 22.2 µg/mL.

Question: With C=C(C(=O)OCc1cn(Cc2cccc(C)c2)nn1)[C@@H]1CC[C@H](C)[C@@H]2CC(=O)C(C)=C2C1 as the compound, how does the IC50 read?
Answer: Its IC50 is 19.7 µg/mL (≈ 45.5 µM).

Question: C=C(C(=O)OCc1cn(Cc2ccc(C)cc2)nn1)[C@@H]1CC[C@H](C)[C@@H]2CC(=O)C(C)=C2C1 was tested. Which IC50 did it give?
Answer: Its IC50 is over 22.2 µg/mL.

Question: C=C(C(=O)OCc1cn(Cc2ccccc2)nn1)[C@@H]1CC[C@H](C)[C@@H]2CC(=O)C(C)=C2C1 was tested. Which IC50 did it give?
Answer: Its IC50 is over 7.41 µg/mL.

Question: How did the IC50 turn out when C=C(C(=O)OCc1cn(Cc2cccc(OC)c2)nn1)[C@@H]1CC[C@H](C)[C@@H]2CC(=O)C(C)=C2C1 was run?
Answer: The IC50 was over 22.2 µg/mL.

Question: How did the IC50 turn out when C=C(C(=O)OCc1cn(Cc2ccc(OC)cc2)nn1)[C@@H]1CC[C@H](C)[C@@H]2CC(=O)C(C)=C2C1 was run?
Answer: The IC50 was 22.2 µg/mL (≈ 49.4 µM).

Question: Which IC50 does the source give for C=C(C(=O)OCc1cn(Cc2ccccc2Cl)nn1)[C@@H]1CC[C@H](C)[C@@H]2CC(=O)C(C)=C2C1 here?
Answer: Its IC50 is 59.2 µg/mL (≈ 130 µM).

Question: With CCOC(=O)C1=C[C@@H](OC(CC)CC)[C@H](NC(C)=O)[C@@H](N)C1 [OSELTAMIVIR] as the compound, how does the IC50 read?
Answer: The IC50 was over 500 µg/mL.

Question: How did the IC50 turn out when NC(=O)c1ncn([C@@H]2O[C@H](CO)[C@@H](O)[C@H]2O)n1 [RIBAVIRIN] was run?
Answer: The IC50 was 6.5 µg/mL (≈ 26.6 µM).
